Several values for one entry are separate records, joined by “and”; a condition that tells them apart may be missing. Equal values may be shown once.
Tested on: Fibroblast
Assay: Multiplex assay against human fibroblast
Format: toxicity, cell-based
Procedure, shortened: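 Phenotypes for tubulin, mitochondrial mass and membrane permeability are expressed as per cents of healthy-nucleus cells. Cells were stained live at seeding with Hoechst33342, BioTracker Green Microtubule Cytoskeleton Dye, MitoTracker Red and Annexin V Alexa Fluor 680, then imaged after compound addition on a CQ1 microscope at 37°C and 5% CO2. Machine-learning gating in CellPathfinder separated Hoechst high-intensity objects from normal cells, divided normal cells by nuclear state (healthy, pyknosed, fragmented) and divided pyknosed cells into mitotic or apoptotic.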

[1] = 12 h, 10 µM, compound concentration 10 uM, replicate 1
[2] = 12 h, 10 µM, compound concentration 10 uM, replicate 2
[3] = 24 h, 10 µM, compound concentration 10 uM, replicate 1
[4] = 24 h, 10 µM, compound concentration 10 uM, replicate 2
[5] = 12 h, 1 µM, compound concentration 1 uM, replicate 1
[6] = 12 h, 1 µM, compound concentration 1 uM, replicate 2
[7] = 24 h, 1 µM, compound concentration 1 uM, replicate 1
[8] = 24 h, 1 µM, compound concentration 1 uM, replicate 2

CCN(CC)S(=O)(=O)Nc1cccc(-c2ccc3c(NC(=O)C4CC4)n[nH]c3c2)c1
Population Apoptotic (%) [1]: 81%
Population Fragmented Nuclei (%) [1]: 23% and 19%
Population Healthy Nuclei (%) [1]: 64% and 56%
Population Hoechst High Intensity Objects (%) [1]: 13% and 11%
Population Membrane Permeable-Phenotype (%) [1]: 9% and 5%
Population Mitochondria Different-Phenotype (%) [1]: 2% and 6%
Population Mitotic Cells (%) [1]: 18%
Population Normal (%) [1]: 86% and 88%
Population Pyknosed Nuclei (%) [1]: 11% and 23%
Population Tubulin-Different-Phenotype (%) [1]: 5% and 7%
Total Cell Count [1]: 220 and 309
Population Apoptotic (%) [2]: 66% and 40%
Population Fragmented Nuclei (%) [2]: 72% and 55%
Population Healthy Nuclei (%) [2]: 17% and 34%
Population Hoechst High Intensity Objects (%) [2]: 48% and 35%
Population Membrane Permeable-Phenotype (%) [2]: 20% and 11%
Population Mitotic Cells (%) [2]: 33% and 60%
Population Normal (%) [2]: 51% and 65%
Population Pyknosed Nuclei (%) [2]: 10% and 9%
Population Tubulin-Different-Phenotype (%) [2]: 20% and 11%
Total Cell Count [2]: 56 and 80
Population Apoptotic (%) [3]: 77% and 62%
Population Fragmented Nuclei (%) [3]: 22% and 19%
Population Healthy Nuclei (%) [3]: 66% and 62%
Population Hoechst High Intensity Objects (%) [3]: 13% and 11%
Population Membrane Permeable-Phenotype (%) [3]: 6% and 4%
Population Mitochondria Different-Phenotype (%) [3]: 0% and 8%
Population Mitotic Cells (%) [3]: 22% and 38%
Population Normal (%) [3]: 86% and 88%
Population Pyknosed Nuclei (%) [3]: 10% and 18%
Population Tubulin-Different-Phenotype (%) [3]: 0% and 11%
Total Cell Count [3]: 238 and 311
Population Fragmented Nuclei (%) [4]: 51% and 63%
Population Healthy Nuclei (%) [4]: 35% and 23%
Population Hoechst High Intensity Objects (%) [4]: 31% and 42%
Population Membrane Permeable-Phenotype (%) [4]: 10% and 28%
Population Normal (%) [4]: 68% and 57%
Population Pyknosed Nuclei (%) [4]: 12% and 13%
Total Cell Count [4]: 79 and 52

COc1ccc(S(=O)(=O)N(CCO)c2ccccc2CN(C)C/C=C/c2ccc(Cl)cc2)cc1.O=P(O)(O)O
Population Fragmented Nuclei (%) [5]: 35%
Population Healthy Nuclei (%) [5]: 51%
Population Hoechst High Intensity Objects (%) [5]: 16%
Population Membrane Permeable-Phenotype (%) [5]: 12%
Population Mitochondria Different-Phenotype (%) [5]: 29%
Population Mitotic Cells (%) [5]: 19%
Population Normal (%) [5]: 83%
Population Pyknosed Nuclei (%) [5]: 13%
Population Tubulin-Different-Phenotype (%) [5]: 86%
Total Cell Count [5]: 278
Population Apoptotic (%) [6]: 80%
Population Fragmented Nuclei (%) [6]: 56%
Population Healthy Nuclei (%) [6]: 33%
Population Hoechst High Intensity Objects (%) [6]: 33%
Population Membrane Permeable-Phenotype (%) [6]: 11%
Population Mitochondria Different-Phenotype (%) [6]: 88%
Population Mitotic Cells (%) [6]: 20%
Population Normal (%) [6]: 66%
Population Pyknosed Nuclei (%) [6]: 9%
Population Tubulin-Different-Phenotype (%) [6]: 94%
Total Cell Count [6]: 77
Population Apoptotic (%) [1]: 75%
Population Fragmented Nuclei (%) [1]: 32%
Population Healthy Nuclei (%) [1]: 55%
Population Hoechst High Intensity Objects (%) [1]: 10%
Population Membrane Permeable-Phenotype (%) [1]: 14%
Population Mitochondria Different-Phenotype (%) [1]: 5%
Population Mitotic Cells (%) [1]: 25%
Population Normal (%) [1]: 89%
Population Pyknosed Nuclei (%) [1]: 12%
Population Tubulin-Different-Phenotype (%) [1]: 19%
Total Cell Count [1]: 179
Population Apoptotic (%) [2]: 50%
Population Fragmented Nuclei (%) [2]: 61%
Population Healthy Nuclei (%) [2]: 34%
Population Hoechst High Intensity Objects (%) [2]: 44%
Population Membrane Permeable-Phenotype (%) [2]: 22%
Population Mitochondria Different-Phenotype (%) [2]: 22%
Population Mitotic Cells (%) [2]: 50%
Population Normal (%) [2]: 55%
Population Pyknosed Nuclei (%) [2]: 3%
Population Tubulin-Different-Phenotype (%) [2]: 55%
Total Cell Count [2]: 94
Population Apoptotic (%) [7]: 80%
Population Fragmented Nuclei (%) [7]: 34%
Population Healthy Nuclei (%) [7]: 55%
Population Hoechst High Intensity Objects (%) [7]: 23%
Population Membrane Permeable-Phenotype (%) [7]: 5%
Population Mitochondria Different-Phenotype (%) [7]: 79%
Population Mitotic Cells (%) [7]: 20%
Population Normal (%) [7]: 76%
Population Pyknosed Nuclei (%) [7]: 9%
Population Tubulin-Different-Phenotype (%) [7]: 90%
Total Cell Count [7]: 264
Population Apoptotic (%) [8]: 100%
Population Fragmented Nuclei (%) [8]: 48%
Population Healthy Nuclei (%) [8]: 38%
Population Hoechst High Intensity Objects (%) [8]: 37%
Population Membrane Permeable-Phenotype (%) [8]: 0%
Population Mitochondria Different-Phenotype (%) [8]: 100%
Population Mitotic Cells (%) [8]: 0%
Population Normal (%) [8]: 62%
Population Pyknosed Nuclei (%) [8]: 12%
Population Tubulin-Different-Phenotype (%) [8]: 88%
Total Cell Count [8]: 75
Population Apoptotic (%) [3]: 69%
Population Fragmented Nuclei (%) [3]: 33%
Population Healthy Nuclei (%) [3]: 52%
Population Hoechst High Intensity Objects (%) [3]: 14%
Population Membrane Permeable-Phenotype (%) [3]: 8%
Population Mitochondria Different-Phenotype (%) [3]: 3%
Population Mitotic Cells (%) [3]: 30%
Population Normal (%) [3]: 85%
Population Pyknosed Nuclei (%) [3]: 14%
Population Tubulin-Different-Phenotype (%) [3]: 14%
Total Cell Count [3]: 186
Population Apoptotic (%) [4]: 75%
Population Fragmented Nuclei (%) [4]: 71%
Population Healthy Nuclei (%) [4]: 20%
Population Hoechst High Intensity Objects (%) [4]: 44%
Population Membrane Permeable-Phenotype (%) [4]: 18%
Population Mitochondria Different-Phenotype (%) [4]: 18%
Population Mitotic Cells (%) [4]: 25%
Population Normal (%) [4]: 55%
Population Pyknosed Nuclei (%) [4]: 7%
Population Tubulin-Different-Phenotype (%) [4]: 36%
Total Cell Count [4]: 95
